From ChEMBL document CHEMBL1153789, “The methoxylated flavones eupatorin and cirsiliol induce CYP1 enzyme expression in MCF7 cells” (J Nat Prod, 2009) come the findings set out here.

Active and inactive are the calls of the source. The calls are words filed in the database; no cut-off is given here.

Holding throughout (format): functional, cell-based
Assay [1] relates to MCF7. Briefly: Antiproliferative activity in human MCF7 cells at 1.5 uM after 96 hrs by MTT assay.
The test system of assay [2] is MCF7. Briefly: Induction of CYP1B1 expression in human MCF7 cells at 10 nM after 24 hrs by 7-ethoxyresorufin-O-deethelase assay. The method in brief:
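MCF7 cells were exposed for 24 h to 0.31, 0.625, 1.25 or 2.5 µM flavone, with 10 nM TCDD as positive control and 0.1% DMSO as negative control. CYP1 activity was read by 7-ethoxyresorufin-O-deethylation (EROD), which is mainly CYP1A1-selective, though CYP1B1 may contribute. The time course used 2.5 µM. Three replicates.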

In assay [3] the test system is MCF7. Briefly: Induction of CYP1A1 expression in human MCF7 cells at 0.5 uM to 10 uM after 24 hrs by RT PCR and DNA electrophoresis.
The test system of assay [4] is MCF7. Briefly: Induction of CYP1B1 expression in human MCF7 cells at 1.25 uM after 24 hrs by RT PCR. The method, boiled down: (§1)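 MCF7 cells treated 24 h (0, 1.25, 2.5, 5 µM; 10 nM TCDD reference); RT-PCR for CYP1A1, CYP1B1 and β-actin, primers per Döhr et al.; band intensities normalized to β-actin, semiquantitative; gels representative of three individual experiments.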

The subject of assay [5] is MCF7. Briefly: Antiproliferative activity in human MCF7 cells after 96 hrs by MTT assay in presence of acacetin.
In assay [6] the test system is MCF7. Briefly: Induction of CYP1A1 expression in human MCF7 cells at 5 uM after 24 hrs by RT PCR. The method in brief:
as §1

The test system of assay [7] is MCF7. Briefly: Induction of CYP1A1 expression in human MCF7 cells at 2.5 uM after 24 hrs by RT PCR. The method, boiled down: as §1
Assay [8] relates to MCF7. Briefly: Induction of CYP1B1 expression in human MCF7 cells at 5 uM after 24 hrs by RT PCR. The method, boiled down: as §1
In assay [9] the test system is MCF7. Briefly: Antiproliferative activity in human MCF7 cells after 96 hrs by MTT assay. The note with it: MCF7, 96 h.
The test system of assay [10] is MCF7. Briefly: Induction of CYP1A1 expression in human MCF7 cells after 24 hrs by 7-ethoxyresorufin-O-deethelase assay. The method, boiled down:
(§2)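 EROD (7-ethoxyresorufin-O-deethylase) activity in MCF7 cells after 24 h exposure to 0.31, 0.625, 1.25, 2.5 µM flavone; 10 nM TCDD positive control, 0.1% DMSO negative control; three replicates. Read-out reflects mainly CYP1A1, with possible CYP1B1 contribution.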

In assay [11] the test system is MCF7. Briefly: Induction of CYP1B1 expression in human MCF7 cells after 24 hrs by 7-ethoxyresorufin-O-deethelase assay. The method, boiled down:
as §2

Regarding `COc1ccc(-c2cc(=O)c3c(O)cc(O)cc3o2)cc1`, the outcome in assay [1] was inactive.

For `Clc1cc2c(cc1Cl)Oc1cc(Cl)c(Cl)cc1O2`, in assay [2], the result was Active.

In the case of `O=c1c(O)c(-c2ccc(O)c(O)c2)oc2cc(O)cc(O)c12`, the result in assay [3] was Active.

`O=c1c(O)c(-c2ccc(O)cc2)oc2cc(O)cc(O)c12`: in assay [3], the outcome was inactive.

On to `COc1cc2oc(-c3ccc(O)c(O)c3)cc(=O)c2c(O)c1OC` [CIRSILIOL], for which the result in assay [4], in assay [7] and in assay [8] was Active. For the same compound, the IC25 in assay [5] (MCF7, 96 h) is 5 µM; in [9] it was 0.5 µM. The IC50 in [5] (MCF7, 96 h) turned out to be 15 µM; in assay [9] it was 8 µM. The result in [6] was inactive.

Take `COc1ccc(-c2cc(=O)c3c(O)c(OC)c(OC)cc3o2)cc1O` [EUPATORIN]: the Activity entry in assay [10] and in assay [11] was “Dose-dependent effect” throughout. For the same compound, the outcome in [5] was inactive. Besides, the result in [6] and in assay [8] was Active. In [9], this compound returned an IC50 of 7 µM.
